As usually defined, the Ki is the dissociation constant of the complex between target and ligand, obtained from inhibition or displacement. Broadly, the pKb is −log10 of the Kb, conventionally taken in molar units.

Test [1] deals with T1, Alpha-1A adrenergic receptor (Homo sapiens, UniProt P35348).
T1 sequence (P35348 whole entry): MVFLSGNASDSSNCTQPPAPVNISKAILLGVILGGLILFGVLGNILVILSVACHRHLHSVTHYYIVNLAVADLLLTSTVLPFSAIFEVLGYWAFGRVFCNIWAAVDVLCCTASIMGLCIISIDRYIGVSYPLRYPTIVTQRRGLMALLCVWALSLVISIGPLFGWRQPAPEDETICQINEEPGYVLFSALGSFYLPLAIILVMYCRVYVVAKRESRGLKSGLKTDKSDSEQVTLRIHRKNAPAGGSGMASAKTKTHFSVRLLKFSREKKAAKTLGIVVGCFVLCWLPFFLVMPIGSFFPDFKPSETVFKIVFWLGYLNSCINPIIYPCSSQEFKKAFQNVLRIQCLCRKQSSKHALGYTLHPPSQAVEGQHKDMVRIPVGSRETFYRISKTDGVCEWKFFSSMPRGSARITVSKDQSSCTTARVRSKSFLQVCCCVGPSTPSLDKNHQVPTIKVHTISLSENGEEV
Nature of the test: Displacement of [125I]BE2254 from human alpha1a receptor expressed in HEK293 cells. Type of test: cell-based. The method in brief: (§1)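 Membranes from HEK293 cells stably transfected with human α1A, α1B or α1D receptor cDNA, selected under 400 µg/mL geneticin. Competition against 50 pM [125I]BE2254; nonspecific binding defined with 10 µM phentolamine. Curves fitted by nonlinear regression. Mean ± SE of three experiments run in duplicate.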

Test [2] deals with T2, Alpha-1B adrenergic receptor (Homo sapiens, UniProt P35368).
T2 sequence (P35368 whole entry): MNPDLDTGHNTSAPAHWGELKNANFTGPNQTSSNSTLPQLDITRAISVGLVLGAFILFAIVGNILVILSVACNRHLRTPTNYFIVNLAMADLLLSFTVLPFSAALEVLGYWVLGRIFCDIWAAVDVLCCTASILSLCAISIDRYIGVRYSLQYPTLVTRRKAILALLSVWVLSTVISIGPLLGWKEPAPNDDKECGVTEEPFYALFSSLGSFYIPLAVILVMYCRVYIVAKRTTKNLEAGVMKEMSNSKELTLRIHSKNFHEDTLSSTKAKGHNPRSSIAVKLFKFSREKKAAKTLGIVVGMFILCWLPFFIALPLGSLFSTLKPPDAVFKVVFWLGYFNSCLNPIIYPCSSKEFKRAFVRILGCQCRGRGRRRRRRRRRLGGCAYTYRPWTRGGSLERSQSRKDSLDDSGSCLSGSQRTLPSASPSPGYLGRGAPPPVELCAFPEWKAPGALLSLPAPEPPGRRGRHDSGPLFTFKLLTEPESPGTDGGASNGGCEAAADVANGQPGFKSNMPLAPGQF
In words: Displacement of [125I]BE2254 from human alpha1b receptor expressed in HEK293 cells. It is filed as cell-based. The method in brief: as §1

For test [3], the target named is T3, Alpha-1A adrenergic receptor (Rattus norvegicus) (UniProt P43140).
T3 sequence (whole entry): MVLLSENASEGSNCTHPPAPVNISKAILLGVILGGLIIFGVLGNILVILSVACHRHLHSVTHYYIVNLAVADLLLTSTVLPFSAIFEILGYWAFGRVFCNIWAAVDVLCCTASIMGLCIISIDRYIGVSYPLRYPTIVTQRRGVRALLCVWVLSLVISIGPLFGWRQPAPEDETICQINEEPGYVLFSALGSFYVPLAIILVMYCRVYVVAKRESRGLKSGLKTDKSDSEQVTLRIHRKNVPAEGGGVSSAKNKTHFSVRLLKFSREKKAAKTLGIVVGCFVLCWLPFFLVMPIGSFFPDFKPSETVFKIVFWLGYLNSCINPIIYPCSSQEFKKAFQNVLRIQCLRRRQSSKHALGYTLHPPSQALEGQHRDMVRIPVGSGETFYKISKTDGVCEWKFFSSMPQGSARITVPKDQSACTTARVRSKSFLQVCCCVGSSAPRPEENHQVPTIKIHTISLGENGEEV
Nature of the test: Antagonist activity at alpha1A adrenoceptor in Wistar rat vas deferens assessed as noradrenaline induced contractions. The method in brief: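 Male Wistar rat (275-300 g) prostatic vas deferens in 20 mL organ bath, physiological salt solution, 37 °C, 5% CO2:95% O2, pH 7.4. Primed twice with 10 µM (-)-NA, 45 min wash/equilibration, then cumulative (-)-NA curve recorded isotonically. Antagonist incubated 30–60 min before repeat curve. pKb = log(DR-1) - log[B] from ED50 ratio; mean ± SE of 4–5 experiments.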

Test [4] concerns the target T4, Alpha-1B adrenergic receptor (Rattus norvegicus) (UniProt P15823).
T4 sequence (whole entry): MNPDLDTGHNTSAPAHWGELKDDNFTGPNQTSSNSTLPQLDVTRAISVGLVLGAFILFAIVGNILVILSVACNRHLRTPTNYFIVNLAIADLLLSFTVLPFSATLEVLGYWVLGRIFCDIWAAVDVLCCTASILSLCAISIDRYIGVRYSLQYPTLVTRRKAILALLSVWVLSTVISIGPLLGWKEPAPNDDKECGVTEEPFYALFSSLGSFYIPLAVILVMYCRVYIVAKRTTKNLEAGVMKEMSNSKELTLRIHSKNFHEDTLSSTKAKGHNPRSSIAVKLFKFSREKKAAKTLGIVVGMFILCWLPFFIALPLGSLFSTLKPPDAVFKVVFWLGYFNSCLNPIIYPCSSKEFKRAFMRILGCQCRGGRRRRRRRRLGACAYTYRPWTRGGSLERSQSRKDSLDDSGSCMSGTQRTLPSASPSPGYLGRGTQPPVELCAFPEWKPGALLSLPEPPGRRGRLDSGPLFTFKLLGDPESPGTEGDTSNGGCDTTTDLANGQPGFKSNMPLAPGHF
In words: Antagonist activity at alpha1B adrenoceptor in Wistar rat spleen assessed as phenylephrine induced contractions. The method in brief: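 Wistar rat spleen strips under 1 g resting tension, equilibrated 2 h, with 4 µM (±)-propranolol to block β-adrenoceptors. Cumulative phenylephrine curves measured isometrically at 30 min intervals, first discarded, second as control. Antagonist incubated 30–60 min before repeat curve. pKb from ED50 dose ratio via pKb = log(DR-1) - log[B]; mean ± SE of 4–5 experiments.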

`COc1ccccc1N1CCN(CCn2c(=O)[nH]c3c(sc4ccc(NC(=O)CCCC(=O)N(C)Cc5ccccc5)cc43)c2=O)CC1`: the Ki in test [1] was 0.933 nM; in test [2], 1.91 nM. In addition, the negative logarithm of the Kb (pKb) came out at 7.82 in test [3] and 7.77 in test [4].

For the molecule `COc1ccccc1N1CCN(CCn2c(=O)[nH]c3c(sc4ccc(NC(=O)CCCC(=O)NCc5ccccc5)cc43)c2=O)CC1`, the results for the inhibition constant (Ki) in test [1] and in test [2] were 0.324 nM and 0.832 nM, respectively. Moreover, the negative-log Kb (pKb) in test [3] was 7.7; in test [4], 7.94.

Values taken from ChEMBL document CHEMBL3297709, “High affinity ligands and potent antagonists for the α1D-adrenergic receptor. Novel 3,8-disubstituted [1]benzothieno[3,2-d]pyrimidine derivatives” (Eur J Med Chem, 2014).
